Entries after “also recorded” stand apart in the source; their conditions may differ.
Columns and labels:
[1] = system: HEK293T cell line (human embryonic kidney); experiment: MTT cytotoxicity assay, HEK293T; type: cell-based; conditions: 24 h
Outline: (§1)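 Cells (1 × 10^4 per well in 0.2 mL medium) were exposed to test compounds, pre-dissolved in DMSO, at 0.01–1 mM for 24 h. Compounds were then washed out with three PBS washes, and MTT was read at once. Five replicates per concentration, each repeated at least three times; IC50 given as mean + SD. MCF7, A549 and HaCaT were grown in DMEM with 10% FBS and 1% streptomycin/penicillin. DU-145 and HEK293T were grown in MEM with 10% FBS. All cultures were kept at 37 °C, 5% CO2.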

[2] = system: HaCat (human keratinocyte); experiment: MTT cytotoxicity assay, HaCat; type: cell-based; conditions: 24 h
Outline: as §1

[3] = system: MCF7 cell line (human breast adenocarcinoma); experiment: MTT cytotoxicity assay, MCF7; type: cell-based
Outline: as §1

[4] = system: DU-145 cell line (human prostate carcinoma); experiment: MTT cytotoxicity assay, DU-145; type: cell-based
Outline: as §1

[5] = system: A549 cell line (human lung adenocarcinoma); experiment: MTT cytotoxicity assay, A549; type: cell-based
Outline: as §1

DU-145 cells [6] = experiment: ROS generation, H2DCF-DA assay; type: cell-based, human; conditions: DU-145, 24, 48 and 72 h, c = 1 μM
Outline: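 DU-145 prostate carcinoma cells grown in MEM with 10% FBS at 37 °C, 5% CO2, seeded in 96-well plates. Cells were exposed continuously to test compound (copper complexes or free ligands), then loaded with the H2DCF-DA probe. ROS was read by fluorescence, with work done in darkness. Signal was related to an untreated negative control and an extra-H2O2 positive control.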

DU-145 cells [7] = experiment: Mitochondrial membrane potential, JC-10 assay; type: cell-based, human; conditions: DU-145, compounds at IC50, 24 h, JC-10 emission ratio 570 nm/530 nm
Outline: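 DU-145 cells were seeded at 1 × 10^4 per 0.2 mL. After 24 h the medium was replaced with test compound solutions, gentamicin (0.5 mg mL−1, positive control) or ciprofloxacin (10 μg mL−1, negative control), then incubated 24 h at 37 °C, 5% CO2. Cells were PBS-washed twice and loaded with JC-10 for 1 h. Emission read at λex 540/λem 570 nm and λex 485/λem 530 nm; red/green ratio reported as mean + SD.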

[8] = system: HEK293T and HaCat normal cell lines; experiment: Cytotoxicity toward normal cell lines, stated in words; type: cell-based, human
Outline: as §1

[9] = Stability in DMSO solution by FT-IR; type: physicochemical; conditions: 2% solution in DMSO, 0-96 h, qualitative
Outline: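 ATR FT-IR of 2% solutions of the complexes in DMSO, one drop on the diamond plate, recorded at 1, 24, 48, 72 and 96 h. Settings: 2 cm−1 resolution, 128 scans, 4000–400 and 600–100 cm−1, room temperature. Solution spectra were compared with the solid-state spectra; qualitative only.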

Stability in DMSO/H2O = type: physicochemical
Outline: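 UV-Vis spectra of the complexes in DMSO/H2O (9:1, v/v) at room temperature, recorded right after dissolving and at 48 and 96 h. Full range recorded at 10−6 M; d–d bands recorded at 10−4 M.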

[10] = HEK293T, non-cancerous cell line, MTT
[11] = HaCat, non-cancerous cell line, MTT
[12] = MCF7, cancer cell line, 24 h, MTT
[13] = DU145, cancer cell line, 24 h, MTT
[14] = A549, cancer cell line, 24 h, MTT

Row | Compound | IC50 [1, 10] [µM] | IC50 [2, 11] [µM] | IC50 [3, 12] [µM] | IC50 [4, 13] [µM] | IC50 [5, 14] [µM] | IC50 ([1]; Homo sapiens, HEK-293T) [µM] | IC50 ([2]; Homo sapiens, HaCaT) [µM] | IC50 ([3]; Homo sapiens, MCF7, 24 h) [µM] | IC50 ([4]; Homo sapiens, DU-145, 24 h) [µM] | IC50 ([5]; Homo sapiens, A549, 24 h) [µM] | ROS generation compared to negative control (order) (DU-145 cells [6]) | Reduction of mitochondrial membrane potential (DU-145 cells [7]) | Activity toward DU-145 cancer cells [4] | Toxicity towards normal (healthy) cells [8] | Stability in DMSO solution [9] | Stability in DMSO/H2O solution (Stability in DMSO/H2O; DMSO/H2O 9:1 v/v, room temperature, 0 min, 48 h and 96 h, UV-Vis) | Structure after dissolving in biological medium (Stability in DMSO/H2O; biological medium, confirmed by UV-Vis and FT-IR)
1 | N.N.[Cl][Pt][Cl] [Cisplatin, cisplatin, reference compound] | 21 ± 1.8 | 13.3 ± 1.1 | 50.9 ± 2.6 | 98.3 ± 1.3 | 57 ± 1.3 | – | – | – | – | – | – | – | – | – | – | – | –
2 | OCc1ccccn1 [2-Pyridinemethanol, 2-pyridinemethanol] | – | – | – | – | – | > 1000 | > 1000 | > 1000 | > 1000 | > 1000 | – | – | – | – | – | – | –
3 | OCCc1ccccn1 [2-Pyridineethanol, 2-pyridineethanol] | – | – | – | – | – | > 1000 | > 1000 | > 1000 | > 1000 | > 1000 | complex 1 > complex 3 > 2-pyridineethanol > 2-ethylpyridyne | most significantly reduced | – | – | – | – | –
4 | trans-[CuCl2(etpy)2] [Complex 1] | > 1000 | > 1000 | > 1000 | > 1000 | > 1000 | – | – | – | – | – | complex 1 > complex 3 > 2-pyridineethanol > 2-ethylpyridyne | least effect | inactive | did not exhibit toxicity; also recorded: nontoxic | – | – | –
5 | CCc1ccccn1 [2-Ethylpyridine, 2-ethylpyridine] | – | – | – | – | – | > 1000 | > 1000 | > 1000 | > 1000 | > 1000 | complex 1 > complex 3 > 2-pyridineethanol > 2-ethylpyridyne | most significantly reduced | – | – | – | – | –
6 | [Cu4OCl6(etpy)4] [Complex 2] | > 1000 | > 1000 | > 1000 | > 1000 | > 1000 | – | – | – | – | – | – | – | inactive | – | turns into complex 1 | turns into complex 1 | adopts the same structure as compound 1

Source: PMC9516696 (RSC Advances, 2022)
